Measurements from ChEMBL document CHEMBL4190362, “Synthesis, biological evaluation and quantitative structure-active relationships of 1,3-thiazolidin-4-one derivatives. A promising chemical scaffold endowed with high antifungal potency and low cytotoxicity” (Eur J Med Chem, 2017).

Experiments:
Staphylococcus warneri = assay: Antibacterial activity against Staphylococcus warneri assessed as inhibition of microbial growth incubated for 18 to 22 hrs by broth microdilution method; type: functional
Outline: (§1)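 Broth microdilution in Mueller-Hinton II broth following NCCLS recommendations; compounds dissolved in DMSO.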

Nakaseomyces glabratus = assay: Antifungal activity against Candida glabrata clinical isolates assessed as inhibition of microbial growth incubated for 24 hrs by broth microdilution method; type: functional
Outline: (§2)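 Twenty-two clinical Candida isolates (8 C. albicans, 4 C. glabrata, 3 C. tropicalis, 3 C. krusei, 2 C. parapsilosis, 2 C. sake) were identified by colony morphology and biochemistry and subcultured at 35 °C for purity. Compounds were dissolved in DMSO and tested by broth microdilution in Sabouraud dextrose broth per NCCLS/CLSI/EUCAST guidance. Values are geometric mean MIC per species (µg/mL).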

Staphylococcus aureus = assay: Antibacterial activity against Staphylococcus aureus assessed as inhibition of microbial growth incubated for 18 to 22 hrs by broth microdilution method; type: functional; outline: as §1
[1] = tested on: Streptococcus alpha-hemolyticus (Streptococcus sp.); assay: Antibacterial activity against Streptococcus Streptococcus alpha hemolyticus assessed as inhibition of microbial growth incubated for 18 to 22 hrs by broth microdilution method
Enterococcus faecalis = assay: Antibacterial activity against Streptococcus faecalis assessed as inhibition of microbial growth incubated for 18 to 22 hrs by broth microdilution method; type: functional; outline: as §1
[Candida] sake = Antifungal activity against Candida sake clinical isolates assessed as inhibition of microbial growth incubated for 24 hrs by broth microdilution method; type: functional; details: Fermentozyma sake; outline: as §2
Enterobacter = assay: Antibacterial activity against Enterobacter spp. assessed as inhibition of microbial growth incubated for 18 to 22 hrs by broth microdilution method; type: functional; outline: as §1
Proteus mirabilis = assay: Antibacterial activity against Proteus mirabilis assessed as inhibition of microbial growth incubated for 18 to 22 hrs by broth microdilution method; type: functional; outline: as §1
Escherichia coli = assay: Antibacterial activity against Escherichia coli assessed as inhibition of microbial growth incubated for 18 to 22 hrs by broth microdilution method; type: functional; outline: as §1
Candida parapsilosis = assay: Antifungal activity against Candida parapsilosis clinical isolates assessed as inhibition of microbial growth incubated for 24 hrs by broth microdilution method; type: functional; details: Lodderomyces parapsilosis; outline: as §2
Candida tropicalis = assay: Antifungal activity against Candida tropicalis clinical isolates assessed as inhibition of microbial growth incubated for 24 hrs by broth microdilution method; type: functional; outline: as §2
Klebsiella oxytoca = assay: Antibacterial activity against Klebsiella oxytoca assessed as inhibition of microbial growth incubated for 18 to 22 hrs by broth microdilution method; type: functional; outline: as §1
Pichia kudriavzevii = assay: Antifungal activity against Candida krusei clinical isolates assessed as inhibition of microbial growth incubated for 24 hrs by broth microdilution method; type: functional; outline: as §2
Candida albicans = assay: Antifungal activity against Candida albicans clinical isolates assessed as inhibition of microbial growth incubated for 24 hrs by broth microdilution method; type: functional; outline: as §2

Row | SMILES | MIC (Staphylococcus warneri) [µg/mL] | MIC (Nakaseomyces glabratus) [µg/mL] | MIC (Staphylococcus aureus) [µg/mL] | MIC (Enterococcus faecalis) [µg/mL] | MIC ([Candida] sake) [µg/mL] | MIC (Enterobacter) [µg/mL] | MIC (Proteus mirabilis) [µg/mL] | MIC (Escherichia coli) [µg/mL] | MIC (Candida parapsilosis) [µg/mL] | MIC (Candida tropicalis) [µg/mL] | MIC (Klebsiella oxytoca) [µg/mL] | MIC (Pichia kudriavzevii) [µg/mL] | MIC (Candida albicans) [µg/mL] | MIC [1] [µg/mL]
1 | CC1CCC/C(=N/N=C2\NC(=O)CS2)C1 (stereo not given) | ≥ 256 | 8 | ≥ 256 | ≥ 256 | 2 | ≥ 256 | ≥ 256 | ≥ 256 | 2 | 8 | ≥ 256 | 2 | 8 | ≥ 256
2 | CCCC/C(C)=N\N=C1/NC(=O)CS1 | ≥ 256 | 2 | ≥ 256 | ≥ 256 | 2 | ≥ 256 | ≥ 256 | ≥ 256 | 4 | 32 | ≥ 256 | 2 | 2 | ≥ 256
3 | C/C(=N/N=C1\NC(=O)CS1)C1CC1 | ≥ 256 | 2 | ≥ 256 | ≥ 256 | 2 | ≥ 256 | ≥ 256 | ≥ 256 | 4 | 32 | ≥ 256 | 2 | 2 | ≥ 256
4 | O=C1CS/C(=N/N=C\c2ccccn2)N1 | ≥ 256 | 8 | ≥ 256 | ≥ 256 | 2 | ≥ 256 | ≥ 256 | ≥ 256 | 2 | 2 | ≥ 256 | 4 | 2 | ≥ 256
5 | O=C1CS/C(=N/N=C\c2cccc([N+](=O)[O-])c2)N1 | ≥ 256 | 8 | ≥ 256 | ≥ 256 | 8 | ≥ 256 | ≥ 256 | ≥ 256 | 4 | 16 | ≥ 256 | 8 | 16 | ≥ 256
6 | CC1(C)CCC/C(=N/N=C2\NC(=O)CS2)C1 | ≥ 256 | 2 | ≥ 256 | ≥ 256 | 2 | ≥ 256 | ≥ 256 | ≥ 256 | 128 | 32 | ≥ 256 | 2 | 2 | ≥ 256
7 | CCCCCC/C(C)=N\N=C1/NC(=O)CS1 | ≥ 256 | 2 | ≥ 256 | ≥ 256 | 16 | ≥ 256 | ≥ 256 | ≥ 256 | 16 | 2 | ≥ 256 | 16 | 2 | ≥ 256
8 | O=C1CS/C(=N/N=C\c2ccccc2[N+](=O)[O-])N1 | ≥ 256 | 8 | ≥ 256 | ≥ 256 | 8 | ≥ 256 | ≥ 256 | ≥ 256 | 128 | 4 | ≥ 256 | 16 | 16 | ≥ 256
9 | O=C1CS/C(=N/N=C\c2ccc([N+](=O)[O-])cc2)N1Cc1ccccc1 | ≥ 256 | 2 | ≥ 256 | ≥ 256 | 4 | ≥ 256 | ≥ 256 | ≥ 256 | 2 | 8 | ≥ 256 | 16 | 4 | –
10 | O=C1CS/C(=N/N=C\c2ccccc2)N1Cc1ccccc1 | ≥ 256 | 4 | ≥ 256 | ≥ 256 | 16 | ≥ 256 | ≥ 256 | ≥ 256 | 4 | 16 | ≥ 256 | 16 | 4 | –
11 | O=C1CS/C(=N/N=C\c2cccc([N+](=O)[O-])c2)N1Cc1ccccc1 | ≥ 256 | 2 | ≥ 256 | ≥ 256 | 8 | ≥ 256 | ≥ 256 | ≥ 256 | 2 | 2 | ≥ 256 | 2 | 2 | –
12 | C/C(=N/N=C1/SCC(=O)N1Cc1ccccc1)c1ccccn1 | ≥ 256 | 16 | ≥ 256 | ≥ 256 | 256 | ≥ 256 | ≥ 256 | ≥ 256 | 256 | 28 | ≥ 256 | 256 | 256 | –
13 | CC(C)(O/N=C(\C(=O)N[C@@H]1C(=O)N2C(C(=O)[O-])=C(C[n+]3ccccc3)CS[C@H]12)c1csc(N)n1)C(=O)O [CEFTAZIDIME] | 8 | – | 8 | 8 | – | 8 | 8 | 8 | – | – | 8 | – | – | 8
14 | C/C(=N/N=C1/SCC(=O)N1Cc1ccccc1)c1ccc2c(c1)OCCO2 | ≥ 256 | 8 | ≥ 256 | ≥ 256 | 8 | ≥ 256 | ≥ 256 | ≥ 256 | 2 | 2 | ≥ 256 | 4 | 2 | –
15 | CCCC/C(CC)=N\N=C1\SCC(=O)N1Cc1ccccc1 | ≥ 256 | 32 | ≥ 256 | ≥ 256 | 4 | ≥ 256 | ≥ 256 | ≥ 256 | 8 | 16 | ≥ 256 | 4 | 128 | –

Continued, in another order:

Row | MIC (Staphylococcus warneri) [µg/mL] | MIC (Nakaseomyces glabratus) [µg/mL] | MIC (Staphylococcus aureus) [µg/mL] | MIC (Enterococcus faecalis) [µg/mL] | MIC ([Candida] sake) [µg/mL] | MIC (Enterobacter) [µg/mL] | MIC (Proteus mirabilis) [µg/mL] | MIC (Escherichia coli) [µg/mL] | MIC (Candida parapsilosis) [µg/mL] | MIC (Candida tropicalis) [µg/mL] | MIC (Klebsiella oxytoca) [µg/mL] | MIC (Pichia kudriavzevii) [µg/mL] | MIC (Candida albicans) [µg/mL] | SMILES | MIC [1] [µg/mL]
16 | ≥ 256 | 8 | ≥ 256 | ≥ 256 | 16 | ≥ 256 | ≥ 256 | ≥ 256 | 4 | 8 | ≥ 256 | 2 | 4 | C/C(=N/N=C1\NC(=O)CS1)c1c[nH]c2ccccc12 | ≥ 256
17 | ≥ 256 | 16 | ≥ 256 | ≥ 256 | 256 | ≥ 256 | ≥ 256 | ≥ 256 | 256 | 256 | ≥ 256 | 256 | 256 | C/C(=N/N=C1\NC(=O)CS1)c1cc2ccccc2oc1=O | ≥ 256
18 | ≥ 256 | 8 | ≥ 256 | ≥ 256 | 16 | ≥ 256 | ≥ 256 | ≥ 256 | 16 | 8 | ≥ 256 | 4 | 4 | C/C(=N/N=C1\NC(=O)CS1)c1ccc([N+](=O)[O-])cc1 | ≥ 256
19 | ≥ 256 | 4 | ≥ 256 | ≥ 256 | 8 | ≥ 256 | ≥ 256 | ≥ 256 | 16 | 4 | ≥ 256 | 8 | 4 | C/C(=N/N=C1\NC(=O)CS1)c1ccc2c(c1)OCCO2 | ≥ 256
20 | ≥ 256 | 8 | ≥ 256 | ≥ 256 | 16 | ≥ 256 | ≥ 256 | ≥ 256 | 8 | 8 | ≥ 256 | 16 | 8 | C/C(=N/N=C1\NC(=O)CS1)c1ccsc1 | ≥ 256
21 | ≥ 256 | 2 | ≥ 256 | ≥ 256 | 2 | ≥ 256 | ≥ 256 | ≥ 256 | 2 | 16 | ≥ 256 | 16 | 2 | C/C(=N/N=C1\NC(=O)CS1)c1cccc2ccccc12 | ≥ 256
22 | ≥ 256 | 2 | ≥ 256 | ≥ 256 | 8 | ≥ 256 | ≥ 256 | ≥ 256 | 16 | 8 | ≥ 256 | 4 | 4 | C/C(=N/N=C1/SCC(=O)N1Cc1ccccc1)c1cccc([N+](=O)[O-])c1 | –
